ChEMBL document CHEMBL1148384, “Design and synthesis of peptidomimetic protein farnesyltransferase inhibitors as anti-Trypanosoma brucei agents” (J Med Chem, 2004)

Legend:
NIH3T3 = assay: Effective dose against murine 3T3 fibroblasts cells; assay type: functional; details: Mus musculus, read-out: ED50 (the source's name)
In short: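 Murine 3T3 fibroblasts were grown in RPMI 1640 with 10% FBS and held 72 h with compound at 37 °C, 5% CO2.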

[1] = system: Trypanosoma brucei brucei; assay: Effective dose required to inhibit the growth of Trypanosoma brucei; assay type: functional; details: read-out: ED50 (the source's name)
In short: (§1)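 Bloodstream-form strain 427 was grown in HMI-9 with 10% FBS at 37 °C, 5% CO2. Cells were seeded at 1 × 10^4 trypomastigotes/well in triplicate, with serial dilutions from 20 mM DMSO stocks. Growth was read with Alamar Blue at 48 h, pentamidine served as positive control, and ED50 was fitted from the curves.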

[2] = system: Trypanosoma brucei rhodesiense; assay: Effective dose required to inhibit the growth of Trypanosoma brucei rhodesiense; assay type: functional; details: read-out: ED50 (the source's name)
In short: (§2)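 Bloodstream-form trypomastigotes of strain STIB 900 were grown in HMI-18 with nonessential amino acids, glucose and 15% heat-inactivated FCS at 37 °C, 5% CO2. Compounds were given as serial dilutions, in triplicate, from 1 × 10^4 cells/well. Cultures ran 72 h before Alamar Blue read-out, and ED50 was fitted.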

[3] = system: protein farnesyltransferase (Trypanosoma brucei); assay: Inhibition of against Trypanosoma brucei protein farnesyltransferase at 50 nM concentration
[4] = system: Trypanosoma brucei brucei; assay: Dose required to inhibit growth of Trypanosoma brucei; 0.5-5 uM; assay type: functional; details: read-out: ED50; in short: as §1
[5] = system: Trypanosoma brucei rhodesiense; assay: Dose required to inhibit growth of Trypanosoma brucei rhodesiense; 0.14-0.8 uM; assay type: functional; details: read-out: ED50 (the source's name); in short: as §2
[6] = system: protein farnesyltransferase (Trypanosoma brucei); assay: Inhibition of Trypanosoma brucei protein farnesyltransferase at 50 nM (0-14%)

N#Cc1ccc(Cn2cncc2CNc2ccc(C(=O)NCc3ccccc3)c(-c3ccccc3)c2)cc1
EC50 (NIH3T3): > 10 µM | EC50 [1]: 10 µM | EC50 [2]: 8.2 µM | inhibition [3]: 1.2%

COC(=O)[C@H](CCSC)NC(=O)c1ccc(NCc2cncn2Cc2ccc(Cl)cc2)cc1-c1ccccc1
EC50 (NIH3T3): > 10 µM | EC50 [4]: ≤ 5 µM | EC50 [5]: ≤ 0.8 µM | inhibition [6]: ≤ 14%

CC(C)NC(=O)c1ccc(NCc2cncn2Cc2ccc(C#N)cc2)cc1-c1ccccc1
EC50 (NIH3T3): > 10 µM | EC50 [1]: > 10 µM | EC50 [2]: 5.3 µM | inhibition [3]: 8.4%

COC(=O)[C@H](CCSC)NC(=O)c1ccc(NCc2cncn2Cc2ccc(C#N)cc2)cc1-c1ccccc1
EC50 (NIH3T3): > 10 µM | EC50 [4]: ≤ 5 µM | EC50 [5]: ≤ 0.8 µM | inhibition [6]: ≤ 14%

CSCC[C@H](NC(=O)c1ccc(NCc2cn(Cc3ccc(-c4ccccc4)cc3)cn2)cc1-c1ccccc1)C(=O)O
inhibition [3]: 4.5%

COC(=O)[C@H](CCSC)NC(=O)c1ccc(NCc2cncn2Cc2ccc(-c3ccccc3)cc2)cc1-c1ccccc1
EC50 (NIH3T3): > 10 µM | EC50 [4]: ≤ 5 µM | EC50 [5]: > 0.14 µM | inhibition [6]: 14%

N#Cc1ccc(Cn2cncc2CNc2ccc(C(=O)Nc3cccc(C#N)c3)c(-c3ccccc3)c2)cc1
EC50 (NIH3T3): > 10 µM | EC50 [1]: > 10 µM | inhibition [3]: 2.2%

COC(=O)[C@H](CCSC)NC(=O)c1ccc(NCc2cncn2Cc2ccc(C)cc2)cc1-c1ccccc1
EC50 (NIH3T3): > 10 µM | EC50 [4]: ≤ 5 µM | EC50 [5]: ≤ 0.8 µM | inhibition [6]: ≤ 14%

COC(=O)[C@H](CCSC)NC(=O)c1ccc(CN(Cc2c[nH]cn2)Cc2c[nH]cn2)cc1-c1ccccc1C
EC50 (NIH3T3): > 10 µM | EC50 [1]: 0.1 µM | EC50 [2]: 0.0015 µM | inhibition [3]: 66.2%

CSCC[C@H](NC(=O)c1ccc(NCc2cncn2CC2CCCCC2)cc1-c1ccccc1)C(=O)O
inhibition [3]: 69.8%

CSCC[C@H](NC(=O)c1ccc(NCc2cn(CC3CCCCC3)cn2)cc1-c1ccccc1)C(=O)O
inhibition [3]: 12%

CSCC[C@H](NC(=O)c1ccc(CNCc2[nH]cnc2C)cc1-c1ccccc1C)C(=O)O
EC50 (NIH3T3): > 10 µM | EC50 [1]: > 10 µM | inhibition [3]: 68.5%

CCCCCn1cncc1CNc1ccc(C(=O)N[C@@H](CCSC)C(=O)O)c(-c2ccccc2)c1
inhibition [3]: 80.6%

CCOC(=O)[C@H](CCSC)NC(=O)c1ccc(CNCc2c[nH]cn2)cc1-c1ccccc1C
EC50 (NIH3T3): 10 µM | EC50 [1]: 0.01 µM | EC50 [2]: 0.005 µM | inhibition [3]: 10.4%

COC(=O)[C@H](CCSC)NC(=O)c1ccc(CNCc2cncn2Cc2ccc(C#N)cc2)cc1-c1ccccc1C
EC50 (NIH3T3): > 10 µM | EC50 [1]: 0.5 µM | EC50 [2]: 0.1 µM | inhibition [3]: 7%

COC(=O)[C@H](CCSC)NC(=O)c1ccc(CNCc2c[nH]cn2)cc1-c1ccccc1C
EC50 (NIH3T3): 25 µM | EC50 [1]: 0.025 µM | EC50 [2]: 0.0026 µM | inhibition [3]: 41%

N#Cc1ccc(Cn2cncc2CNc2ccc(C(=O)Nc3cccc([N+](=O)[O-])c3)c(-c3ccccc3)c2)cc1
EC50 (NIH3T3): > 10 µM | EC50 [1]: > 10 µM | EC50 [2]: 3 µM | inhibition [3]: 9.1%

COC(=O)[C@H](CCSC)NC(=O)c1ccc(NCc2cncn2Cc2ccc([N+](=O)[O-])cc2)cc1-c1ccccc1
EC50 (NIH3T3): > 10 µM | EC50 [4]: ≤ 5 µM | EC50 [5]: ≤ 0.8 µM | inhibition [6]: ≤ 14%

CSCC[C@H](NC(=O)c1ccc(CNCc2c[nH]cn2)cc1-c1ccccc1C)C(=O)OC(C)C
EC50 (NIH3T3): 10 µM | EC50 [1]: 0.005 µM | EC50 [2]: 0.003 µM | inhibition [3]: 6.2%

CSCNC(=O)c1ccc(NCc2cncn2Cc2ccc(C#N)cc2)cc1-c1ccccc1
EC50 (NIH3T3): > 10 µM | EC50 [1]: > 10 µM | EC50 [2]: 3 µM | inhibition [3]: 17.1%

N#CCNC(=O)c1ccc(NCc2cncn2Cc2ccc(C#N)cc2)cc1-c1ccccc1
EC50 (NIH3T3): > 10 µM | EC50 [1]: > 10 µM | EC50 [2]: 45 µM | inhibition [3]: 0%

CSCC[C@H](NC(=O)c1ccc(NC[C@@H](N)CS)cc1-c1ccccc1)C(=O)O
EC50 (NIH3T3): > 25 µM | EC50 [1]: > 25 µM | EC50 [2]: 9.2 µM

CCCCCn1cnc(CNc2ccc(C(=O)N[C@@H](CCSC)C(=O)O)c(-c3ccccc3)c2)c1
inhibition [3]: 11.5%
